Reference: ChEMBL document CHEMBL4422614 (Eur J Med Chem, 2019)
Active and inactive are the calls of the source. No cut-off for these calls is given here.

Legend:
[1] = system: Mus musculus; assay: Cognition enhancement activity in amyloid beta (25 to 35 residues) induced C57BL/6J mouse model of Alzheimer's disease assessed as decrease in escape latancy at 4 mg/kg/day, ig administered for 26 consecutive days by Morris water maze test; format: functional, organism-based
In short: (§1)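 Mice were randomized into 7 groups. All except sham got an ICV injection of Aβ25-35 (3 nmol); sham got the same volume of saline ICV. Dosing was intragastric daily for 26 days, with 0.5% CMC-Na as vehicle for sham and model. Body weight, diarrhea and emesis-like behavior were monitored.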

[2] = system: Mus musculus; assay: Cognition enhancement activity in amyloid beta (25 to 35 residues) induced C57BL/6J mouse model of Alzheimer's disease assessed as swimming speed at 30 mg/kg/day, ig administered for 26 consecutive days by Morris water maze test (reference value: 15.6 +/- 2.4 cm/sec); format: functional; in short: as §1
[3] = system: Mus musculus; assay: (§2) Neuroprotection in amyloid beta (25 to 35 residues) induced C57BL/6J mouse model of Alzheimer's disease assessed as reduction in ratio of apoptotic neuron in CA1 hippocampus region at 4 mg/kg/day, ig administered for 26 consecutive days by hematoxylin and eosin staining-based light microscopic analysis (reference value: 40.6 +/- 12.5%); format: ADME, organism-based; set-up: scale not given: the % may be the effect or the level left; settings: in vivo, po
In short: (§3)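 Hippocampal CA1, CA3 and DG neurons were stained with H&E after the Aβ25-35 ICV model and 26-day intragastric dosing. Denatured cell index = denatured cells/total cells, n = 5. Values are mean ± SD, two-way ANOVA versus model.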

[4] = system: Mus musculus; assay: Cognition enhancement activity in amyloid beta (25 to 35 residues) induced C57BL/6J mouse model of Alzheimer's disease assessed as swimming path length in virtual platform at 4 mg/kg/day, ig administered for 26 consecutive days by Morris water maze test (10.2 +/- 3.2 cm); format: functional; in short: as §1
[5] = system: Mus musculus; assay: as §2, with “DG” for “CA1”, “55.8” for “40.6”, “7.2%)” for “12.5%)”; format: ADME, organism-based; set-up: scale not given: the % may be the effect or the level left; settings: in vivo, po; in short: as §3
[6] = system: Mus musculus; assay: Cognition enhancement activity in amyloid beta (25 to 35 residues) induced C57BL/6J mouse model of Alzheimer's disease assessed as swimming time in effective region at 4 mg/kg/day, ig administered for 26 consecutive days by Morris water maze test (4.3 +/- 1.3 sec); format: functional; in short: as §1
[7] = system: Mus musculus; assay: as §2, with “CA3” for “CA1”, “80.2” for “40.6”, “8.6%)” for “12.5%)”; format: ADME, organism-based; set-up: scale not given: the % may be the effect or the level left; settings: in vivo, po; in short: as §3
[8] = in vitro; settings: PAMPA
[9] = Antioxidant activity assessed as trolox equivalent of AAPH-induced radical scavenging activity at 10 to 20 uM preincubated for 10 mins followed by AAPH addition measured every minute for 120 mins by ORAC fluorescein assay; format: functional
In short: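 ORAC values are expressed as trolox equivalents, mean ± SD of three independent experiments.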

## COc1ccc(C2CNC(=O)C2)cc1OC1CCCC1 (centres undefined) [ROLIPRAM]
[1]
  Activity: Active
[2]
  Activity: 15.1 cm/s
[3]
  Activity: 33.5%
[4]
  Activity: 16.5 cm
[5]
  Activity: 25.7%
[6]
  Time: 5.7 s
[7]
  Activity: 41.1%
[8]
  Papp at 10 h, 100 ug/ml: 18.9 ×10⁻⁶ cm/s
[9]
  Activity: 0.07 equiv
